# Measured values collected from several papers.
# Lines come from different studies, so protocols differ.
# SLC6A3: Sodium-dependent dopamine transporter (SLC6A3, Homo sapiens, UniProt Q01959)
# DRD3: D(3) dopamine receptor (DRD3, Homo sapiens, UniProt P35462)
# CASP3: Caspase-3 (CASP3, Homo sapiens, UniProt P42574)
Compound,target,test,conditions,Ki [µM]
Cc1nc2cc(OCCCCN3CCN(c4cccc(Cl)c4Cl)CC3)ccc2s1,SLC6A3,"ligand displacement, radioligand",,0.69
CCCCN1CCC(COC(=O)c2ccc(N)c(OCF)c2)CC1,SLC6A3,"cell-free assay, radioligand",,> 10
CCN(CC)c1ccc(C2Nc3ccc(C(=O)c4ccccc4)cc3NC3=C2C(=O)CC(C)(C)C3)cc1 (stereo not shown),SLC6A3,"cell-free assay, radioligand",,> 10
CN1CCN(c2ccc(-c3ccnn3-c3ccc(S(N)(=O)=O)cc3)cc2)CC1,"Carbonic anhydrase 12 (CA12, Homo sapiens, UniProt O43570)","enzyme activity, inhibitor, stopped-flow",,0.404
Oc1cccc(CCC2=NCCN2Cc2ccccc2)c1,DRD3,"ligand displacement, radioligand",,1.26
CC/C(=C(/c1ccc(O)cc1)c1ccc(OCCN)cc1)c1ccc(O)cc1,"Aromatase (CYP19A1, Homo sapiens, UniProt P11511)","enzyme activity, inhibitor, fluorescence",,0.02
CN(CCCCNC(=O)c1ccc2scnc2c1)[C@@H]1Cc2cccc3[nH]c(=O)n(c23)C1,DRD3,"ligand displacement, radioligand",cell membranes,0.427
CCc1nc2cc(OCCCCN3CCC(c4cccc(Cl)c4Cl)CC3)ccc2s1,SLC6A3,"ligand displacement, radioligand",,4
O=C1c2ccccc2CCCN1CCCCN1CCN(c2ccccn2)CC1,DRD3,"ligand displacement, radioligand",,0.003
CC(C)(COP(=O)(O)OP(=O)(O)OC[C@H]1O[C@@H](n2cnc3c(N)ncnc32)[C@H](O)[C@@H]1OP(=O)(O)O)[C@@H](O)C(=O)NCCC(=O)NCCS,"Histone acetyltransferase type B catalytic subunit (Homo sapiens, UniProt O14929)","enzyme activity, inhibitor, radiometric",,41.5
O=c1c(O)c(-c2ccc(O)cc2)oc2cc(O)cc(O)c12,CASP3,"enzyme activity, inhibitor, fluorescence",,194
COc1cccc(CCC2=NCCN2CCc2ccccc2)c1,DRD3,"ligand displacement, radioligand",,> 10
O=c1c(O)c(-c2ccc(O)c(O)c2)oc2cc(O)cc(O)c12,CASP3,"enzyme activity, inhibitor, fluorescence",,96.4
CC1Cc2ccccc2N1C(=O)c1nc2ccccc2s1 (stereo not shown),DRD3,"ligand displacement, radioligand",cell membranes,14.4
CCCC[C@H](NC(=O)[C@H](C)c1c(C)[nH]c2ccc(O)cc12)c1ncc(-c2cc3ccccc3nc2OC)[nH]1,"Prostaglandin F2-alpha receptor (PTGFR, Homo sapiens, UniProt P43088)",cell-free assay,,8.98
CN(CCCCNC(=O)c1nc2ccccc2s1)[C@@H]1Cc2cccc3[nH]c(=O)n(c23)C1,DRD3,"ligand displacement, radioligand",cell membranes,0.403
OC[C@@]12C[C@@H]1[C@@H](n1cnc3c(NC(C4CCCC4)C4CCCC4)nc(Cl)cc31)[C@H](O)[C@@H]2O,SLC6A3,"cell-free assay, radioligand",,3.9
C=CCc1ccc(O)c(-c2ccc(O)c(CC=C)c2)c1,"Peroxisome proliferator-activated receptor gamma (PPARG, Homo sapiens, UniProt P37231)","ligand displacement, TR-FRET",,2
CC1Cc2ccccc2N1C(=O)CCCN(C)[C@@H]1Cc2cccc3[nH]c(=O)n(c23)C1 (stereo partly shown),DRD3,"ligand displacement, radioligand",cell membranes,3.34
